Experimental findings from ChEMBL document CHEMBL5705905, “Pharmacological targeting of kinases MST1 and MST2 augments tissue repair and regeneration” (Sci Transl Med, 2016) are described below.

The structures appear in SMILES notation. Activity calls are given as the source filed them. The rule behind the calls is not given here.

Broadly, the Kd is the constant that tells how readily two partners part at equilibrium. In general, IC50 refers to the midpoint of a concentration-inhibition curve.

Test [1] deals with Myosin-IIIb (Homo sapiens) (UniProt Q8WXR4). Nature of the test: Inhibition of MYO3B (unknown origin) assessed as remaining activity at 1 uM by Kinome scan method relative to control.
Test [2] relates to Serine/threonine-protein kinase B-raf (Homo sapiens), P15056 [V600E]. Nature of the test: Inhibition of BRAF V600E mutant (unknown origin) assessed as remaining activity at 1 uM by Kinome scan method relative to control. The essentials:
(§1)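 Active-site-dependent competition-binding (KINOMEscan) panel of 468 kinases, test compound at 1 μM (from a 10 mM DMSO stock). Read-out is ctrl% = (test signal − positive control signal)/(negative control signal − positive control signal) × 100. DMSO is the negative control (100%) and a control compound is the positive control (0%). Lower ctrl% means tighter binding.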

The target of test [3] is Ribosomal protein S6 kinase beta-1 (Homo sapiens) (UniProt P23443). Nature of the test: Inhibition of S6K1 (unknown origin) assessed as remaining activity at 1 uM by Kinome scan method relative to control.
Test [4] concerns the target Maternal embryonic leucine zipper kinase (Homo sapiens) (UniProt Q14680). Nature of the test: Inhibition of MELK (unknown origin) assessed as remaining activity at 1 uM by Kinome scan method relative to control.
The target in test [5] is Protein kinase C iota type (Homo sapiens) (UniProt P41743). Nature of the test: Inhibition of PRKCI (unknown origin) assessed as remaining activity at 1 uM by Kinome scan method relative to control.
Sequence of Protein kinase C iota type (Homo sapiens) (P41743 whole entry): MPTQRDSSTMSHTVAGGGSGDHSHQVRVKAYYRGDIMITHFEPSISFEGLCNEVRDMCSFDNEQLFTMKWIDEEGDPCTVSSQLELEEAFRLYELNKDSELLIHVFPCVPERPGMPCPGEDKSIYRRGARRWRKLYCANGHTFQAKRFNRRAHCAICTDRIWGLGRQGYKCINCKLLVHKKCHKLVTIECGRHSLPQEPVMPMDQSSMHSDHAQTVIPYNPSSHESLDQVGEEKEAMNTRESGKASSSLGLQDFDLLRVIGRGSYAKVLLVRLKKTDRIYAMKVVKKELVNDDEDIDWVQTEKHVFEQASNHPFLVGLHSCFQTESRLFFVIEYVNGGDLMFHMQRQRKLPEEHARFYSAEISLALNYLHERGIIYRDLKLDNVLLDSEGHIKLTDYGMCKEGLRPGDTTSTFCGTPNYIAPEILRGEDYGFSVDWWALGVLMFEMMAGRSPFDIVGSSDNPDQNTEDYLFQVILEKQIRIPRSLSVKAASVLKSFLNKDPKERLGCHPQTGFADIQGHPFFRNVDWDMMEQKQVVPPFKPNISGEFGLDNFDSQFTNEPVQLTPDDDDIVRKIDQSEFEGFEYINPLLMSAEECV
For test [6], the target named is Phosphatidylinositol 4-kinase beta (Homo sapiens) (UniProt Q9UBF8). Nature of the test: Inhibition of PIK4CB (unknown origin) assessed as remaining activity at 1 uM by Kinome scan method relative to control.
Sequence of Phosphatidylinositol 4-kinase beta (Homo sapiens) (Q9UBF8 2-816 limits assumed): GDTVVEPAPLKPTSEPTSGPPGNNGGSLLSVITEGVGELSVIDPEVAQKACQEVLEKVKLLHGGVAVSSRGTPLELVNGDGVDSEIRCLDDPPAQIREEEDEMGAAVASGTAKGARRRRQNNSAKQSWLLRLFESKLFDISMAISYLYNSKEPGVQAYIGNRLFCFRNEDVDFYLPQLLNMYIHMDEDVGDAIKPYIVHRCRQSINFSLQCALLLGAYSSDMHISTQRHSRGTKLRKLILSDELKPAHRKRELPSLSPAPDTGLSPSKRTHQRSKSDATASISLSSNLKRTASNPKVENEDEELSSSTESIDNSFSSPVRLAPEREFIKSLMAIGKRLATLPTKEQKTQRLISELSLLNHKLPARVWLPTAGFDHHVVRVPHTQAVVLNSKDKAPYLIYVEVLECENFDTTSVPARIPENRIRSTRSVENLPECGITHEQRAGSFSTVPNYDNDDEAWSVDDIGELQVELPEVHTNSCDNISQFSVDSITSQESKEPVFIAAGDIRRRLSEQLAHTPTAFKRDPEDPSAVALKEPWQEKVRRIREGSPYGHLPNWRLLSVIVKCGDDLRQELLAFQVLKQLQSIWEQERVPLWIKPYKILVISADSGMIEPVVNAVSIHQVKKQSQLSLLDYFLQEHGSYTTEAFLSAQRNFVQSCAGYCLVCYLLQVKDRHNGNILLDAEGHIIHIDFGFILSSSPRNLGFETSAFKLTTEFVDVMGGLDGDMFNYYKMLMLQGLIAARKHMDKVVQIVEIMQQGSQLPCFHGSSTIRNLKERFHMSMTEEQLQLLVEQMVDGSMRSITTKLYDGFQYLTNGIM
Test [7] has as its target Serine/threonine-protein kinase MAK (Homo sapiens) (UniProt P20794). Nature of the test: Inhibition of MAK (unknown origin) assessed as remaining activity at 1 uM by Kinome scan method relative to control.
The test system of test [8] is Leucine-rich repeat serine/threonine-protein kinase 2 (Homo sapiens), Q5S007 [G2019S]. Nature of the test: Inhibition of LRRK2 G2019S mutant (unknown origin) assessed as remaining activity at 1 uM by Kinome scan method relative to control.
The subject of test [9] is Epidermal growth factor receptor (Homo sapiens), P00533 [UNDEFINED MUTATION]. Nature of the test: Inhibition of EGFR L747-T751del/Sins mutant (unknown origin) assessed as remaining activity at 1 uM by Kinome scan method relative to control.
In test [10] the target is Serine/threonine-protein kinase 26 (Homo sapiens, UniProt Q9P289). Nature of the test: Binding affinity to MST4 (unknown origin) assessed as dissociation constant.
Sequence of Serine/threonine-protein kinase 26 (Q9P289 whole entry): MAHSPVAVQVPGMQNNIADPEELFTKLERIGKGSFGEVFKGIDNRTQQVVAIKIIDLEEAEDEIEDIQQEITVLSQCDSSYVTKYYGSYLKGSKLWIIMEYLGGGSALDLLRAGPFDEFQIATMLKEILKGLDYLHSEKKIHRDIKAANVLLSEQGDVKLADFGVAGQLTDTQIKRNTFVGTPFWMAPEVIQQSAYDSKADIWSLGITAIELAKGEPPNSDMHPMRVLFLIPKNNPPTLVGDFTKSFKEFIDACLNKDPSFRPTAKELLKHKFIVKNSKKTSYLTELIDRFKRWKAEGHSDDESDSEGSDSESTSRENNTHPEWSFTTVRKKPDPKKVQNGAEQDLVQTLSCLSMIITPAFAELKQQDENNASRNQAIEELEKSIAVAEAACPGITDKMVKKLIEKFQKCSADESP
Test [11] addresses Ephrin type-A receptor 7 (Homo sapiens) (UniProt Q15375). Nature of the test: Inhibition of EPHA7 (unknown origin) assessed as remaining activity at 1 uM by Kinome scan method relative to control.
For test [12], the target named is Platelet-derived growth factor receptor beta (Homo sapiens) (UniProt P09619). Nature of the test: Inhibition of PDGFRbeta (unknown origin) assessed as remaining activity at 1 uM by Kinome scan method relative to control.
Test [13] addresses Eukaryotic translation initiation factor 2-alpha kinase 1 (Homo sapiens) (UniProt Q9BQI3). Nature of the test: Inhibition of EIF2AK1 (unknown origin) assessed as remaining activity at 1 uM by Kinome scan method relative to control.
Test [14] concerns the target Mitogen-activated protein kinase 10 (Homo sapiens) (UniProt P53779). Nature of the test: Inhibition of JNK3 (unknown origin) assessed as remaining activity at 1 uM by Kinome scan method relative to control.
In test [15] the target is T1, Serine/threonine-protein kinase 4 (Homo sapiens, UniProt Q13043).
T1 sequence (Q13043 whole entry): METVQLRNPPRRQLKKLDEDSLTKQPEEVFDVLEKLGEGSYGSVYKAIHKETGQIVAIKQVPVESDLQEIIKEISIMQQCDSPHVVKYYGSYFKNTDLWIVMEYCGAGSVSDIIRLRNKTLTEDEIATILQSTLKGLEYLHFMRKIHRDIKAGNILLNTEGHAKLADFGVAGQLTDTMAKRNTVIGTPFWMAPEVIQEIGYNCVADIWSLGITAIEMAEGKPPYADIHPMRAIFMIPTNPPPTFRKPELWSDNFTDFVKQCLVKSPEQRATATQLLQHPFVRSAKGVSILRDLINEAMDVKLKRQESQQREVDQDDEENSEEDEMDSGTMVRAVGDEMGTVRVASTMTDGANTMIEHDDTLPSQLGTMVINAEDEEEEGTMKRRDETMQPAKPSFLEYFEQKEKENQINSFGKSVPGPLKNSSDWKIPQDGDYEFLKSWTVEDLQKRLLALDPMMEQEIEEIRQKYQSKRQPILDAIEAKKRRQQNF
Nature of the test: Inhibition of recombinant His-tagged full-length MST1 (unknown origin) expressing in Escherichia coli assessed as MOB1a phosphorylation level incubated for 30 min in the presence of 300 uM ATP by immunoblot analysis. For orientation: In western blotting, separated proteins are transferred to a membrane and probed.

Test [16] concerns the target Protein-tyrosine kinase 6 (Homo sapiens) (UniProt Q13882). Nature of the test: Inhibition of BRK (unknown origin) assessed as remaining activity at 1 uM by Kinome scan method relative to control. The method, boiled down: as §1
In test [17] the target is Calcium/calmodulin-dependent protein kinase kinase 1 (Homo sapiens) (UniProt Q8N5S9). Nature of the test: Inhibition of CAMKK1 (unknown origin) assessed as remaining activity at 1 uM by Kinome scan method relative to control. The essentials:
(§2)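 Active-site-dependent competition-binding profiling (KINOMEscan) at 1 μM against a 468-kinase panel; compound supplied from a 10 mM DMSO stock. Read-out is ctrl% = (test signal − positive control signal)/(negative control signal − positive control signal) × 100. DMSO is the negative control (100%) and a control compound the positive control (0%). Lower ctrl% means tighter binding.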

Test [18] has as its target Fibroblast growth factor receptor 3 (Homo sapiens) (UniProt P22607). Nature of the test: Inhibition of FGFR3 (unknown origin) assessed as remaining activity at 1 uM by Kinome scan method relative to control.
The target in test [19] is Mitogen-activated protein kinase 1 (Homo sapiens) (UniProt P28482). Nature of the test: Inhibition of ERK2 (unknown origin) assessed as remaining activity at 1 uM by Kinome scan method relative to control.
Test [20] deals with Vascular endothelial growth factor receptor 1 (Homo sapiens) (UniProt P17948). Nature of the test: Inhibition of FLT1 (unknown origin) assessed as remaining activity at 1 uM by Kinome scan method relative to control.
Test [21] addresses Tyrosine-protein kinase receptor Tie-1 (Homo sapiens) (UniProt P35590). Nature of the test: Inhibition of TIE1 (unknown origin) assessed as remaining activity at 1 uM by Kinome scan method relative to control.
Test [22] deals with Cyclin-dependent kinase 3 (Homo sapiens) (UniProt Q00526). Nature of the test: Inhibition of CDK3 (unknown origin) assessed as remaining activity at 1 uM by Kinome scan method relative to control. The essentials: as §2
Test [23] concerns Receptor-type tyrosine-protein kinase FLT3 (Homo sapiens), P36888 [D835Y]. Nature of the test: Inhibition of FLT3 D835Y mutant (unknown origin) assessed as remaining activity at 1 uM by Kinome scan method relative to control.
A further test has as its system HepG2. Nature of the test: Inhibition of Flag-tagged MST1 Y101F/D109A mutant (unknown origin) in human HepG2 cells assessed as MOB1 phosphorylation level at 3 uM by immunoblot analysis. Type of test: cell-based.

Sequence of Epidermal growth factor receptor (Homo sapiens), P00533 [UNDEFINED MUTATION] (P00533 whole entry, looked up, stated change not applied): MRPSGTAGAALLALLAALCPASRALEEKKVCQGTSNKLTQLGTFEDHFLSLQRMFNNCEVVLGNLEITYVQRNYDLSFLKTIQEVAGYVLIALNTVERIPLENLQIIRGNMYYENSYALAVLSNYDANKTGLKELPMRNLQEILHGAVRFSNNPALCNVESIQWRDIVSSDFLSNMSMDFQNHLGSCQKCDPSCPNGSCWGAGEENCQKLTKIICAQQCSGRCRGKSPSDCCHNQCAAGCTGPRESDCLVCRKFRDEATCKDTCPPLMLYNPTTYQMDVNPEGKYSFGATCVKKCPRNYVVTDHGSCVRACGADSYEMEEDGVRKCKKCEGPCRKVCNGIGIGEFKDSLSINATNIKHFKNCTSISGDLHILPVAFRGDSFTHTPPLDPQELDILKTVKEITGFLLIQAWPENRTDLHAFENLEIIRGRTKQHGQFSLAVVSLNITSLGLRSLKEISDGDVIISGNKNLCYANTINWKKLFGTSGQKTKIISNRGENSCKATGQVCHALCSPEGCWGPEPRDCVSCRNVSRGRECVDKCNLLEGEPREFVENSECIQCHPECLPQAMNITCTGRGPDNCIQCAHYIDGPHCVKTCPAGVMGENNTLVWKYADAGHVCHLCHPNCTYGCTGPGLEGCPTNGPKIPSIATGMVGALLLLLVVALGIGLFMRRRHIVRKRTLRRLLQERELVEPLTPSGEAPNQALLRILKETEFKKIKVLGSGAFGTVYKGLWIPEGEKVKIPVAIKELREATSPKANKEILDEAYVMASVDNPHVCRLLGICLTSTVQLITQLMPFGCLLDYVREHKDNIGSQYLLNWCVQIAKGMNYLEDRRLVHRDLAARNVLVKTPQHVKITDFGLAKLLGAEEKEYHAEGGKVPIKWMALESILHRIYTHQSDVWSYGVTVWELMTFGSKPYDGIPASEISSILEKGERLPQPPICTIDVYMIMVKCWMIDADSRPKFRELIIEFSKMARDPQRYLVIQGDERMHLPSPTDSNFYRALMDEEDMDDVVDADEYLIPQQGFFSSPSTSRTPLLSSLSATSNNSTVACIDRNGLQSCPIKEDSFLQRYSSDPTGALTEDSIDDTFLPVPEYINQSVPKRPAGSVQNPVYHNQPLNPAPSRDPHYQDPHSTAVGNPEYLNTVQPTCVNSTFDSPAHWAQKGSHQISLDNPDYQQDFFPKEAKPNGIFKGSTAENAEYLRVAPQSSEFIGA
Sequence of Ephrin type-A receptor 7 (Homo sapiens) (Q15375 28-998 limits assumed): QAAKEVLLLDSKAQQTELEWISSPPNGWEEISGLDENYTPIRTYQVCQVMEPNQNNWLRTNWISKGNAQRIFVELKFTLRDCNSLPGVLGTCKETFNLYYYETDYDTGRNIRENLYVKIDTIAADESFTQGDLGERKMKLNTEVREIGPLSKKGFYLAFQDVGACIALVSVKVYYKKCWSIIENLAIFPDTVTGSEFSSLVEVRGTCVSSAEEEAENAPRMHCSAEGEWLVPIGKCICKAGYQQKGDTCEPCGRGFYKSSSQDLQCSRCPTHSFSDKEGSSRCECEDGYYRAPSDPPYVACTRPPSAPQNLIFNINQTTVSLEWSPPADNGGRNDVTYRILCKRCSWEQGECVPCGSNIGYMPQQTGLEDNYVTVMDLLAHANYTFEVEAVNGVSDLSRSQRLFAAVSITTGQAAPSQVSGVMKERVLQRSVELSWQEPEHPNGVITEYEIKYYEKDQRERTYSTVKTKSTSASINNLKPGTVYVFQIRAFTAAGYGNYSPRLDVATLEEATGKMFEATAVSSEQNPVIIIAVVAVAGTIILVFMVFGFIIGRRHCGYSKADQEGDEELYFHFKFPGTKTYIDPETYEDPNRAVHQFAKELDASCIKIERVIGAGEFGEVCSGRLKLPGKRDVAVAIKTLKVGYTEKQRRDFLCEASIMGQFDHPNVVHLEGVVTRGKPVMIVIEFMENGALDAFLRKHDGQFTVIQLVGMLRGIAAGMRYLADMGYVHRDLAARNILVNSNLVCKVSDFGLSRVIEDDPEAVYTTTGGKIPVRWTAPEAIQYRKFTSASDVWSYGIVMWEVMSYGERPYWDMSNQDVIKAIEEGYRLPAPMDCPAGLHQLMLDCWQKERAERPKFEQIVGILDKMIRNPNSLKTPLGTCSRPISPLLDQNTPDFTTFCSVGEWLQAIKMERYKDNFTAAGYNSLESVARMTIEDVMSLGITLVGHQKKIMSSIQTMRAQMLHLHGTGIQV
Sequence of Serine/threonine-protein kinase B-raf (Homo sapiens), P15056 [V600E] (P15056 whole entry V600E): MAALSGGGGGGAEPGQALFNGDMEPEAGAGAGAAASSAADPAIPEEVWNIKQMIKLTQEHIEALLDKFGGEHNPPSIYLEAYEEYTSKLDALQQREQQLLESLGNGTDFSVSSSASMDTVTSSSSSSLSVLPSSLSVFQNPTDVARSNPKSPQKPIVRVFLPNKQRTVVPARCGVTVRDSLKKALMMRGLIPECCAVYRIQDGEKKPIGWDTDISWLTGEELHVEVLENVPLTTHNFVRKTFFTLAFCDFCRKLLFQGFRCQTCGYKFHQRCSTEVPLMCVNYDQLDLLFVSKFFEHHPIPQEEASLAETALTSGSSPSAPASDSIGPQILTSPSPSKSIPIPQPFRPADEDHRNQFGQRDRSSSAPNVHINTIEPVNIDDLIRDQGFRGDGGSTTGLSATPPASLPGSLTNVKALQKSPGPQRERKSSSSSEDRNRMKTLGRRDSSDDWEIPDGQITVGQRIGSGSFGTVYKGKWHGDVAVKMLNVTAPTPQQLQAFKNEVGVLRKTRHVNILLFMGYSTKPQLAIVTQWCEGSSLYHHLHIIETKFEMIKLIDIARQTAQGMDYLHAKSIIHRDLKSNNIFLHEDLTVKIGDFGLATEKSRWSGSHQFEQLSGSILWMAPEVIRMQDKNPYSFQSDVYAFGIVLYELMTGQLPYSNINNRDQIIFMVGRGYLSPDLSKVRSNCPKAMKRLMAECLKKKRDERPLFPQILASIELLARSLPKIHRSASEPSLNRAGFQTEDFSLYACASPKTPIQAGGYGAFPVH

As to `CN1C(=O)c2sccc2N(C)c2nc(Nc3ccc(S(N)(=O)=O)cc3)ncc21`, the Activity in test [1] stood at 100%; in test [2], 100%; in test [3] it was 100%; in test [4], 100%; in [5], 94%; in test [6], 65%. Besides, the Activity in test [7] amounted to 100%; in test [8], 28%; in test [9] it was 67%; in [11], 98%; in test [12], 90%; in test [13], 94%. Moreover, the Activity in test [14] came out at 82%; in [16] it was 100%; in test [17], 80%; in [18], 98%; in [19], 100%; in test [20] it was 84%. For the same compound, the Activity stood at 100% in [21], 100% in test [22] and 86% in [23]. The Kd in test [10] was 16 nM. In addition, the IC50 in test [15] was 4040 nM. Further, the inhibition result in the test on HepG2 was “Active”.
